Measurements reported in ChEMBL document CHEMBL1153746, “Mansouramycins A-D, cytotoxic isoquinolinequinones from a marine streptomycete” (J Nat Prod, 2009).

Tests used:
CWR22R = assay: Cytotoxicity against human 22Rv1 cells after 4 days by propidium iodide assay; assay type: functional, cell-based; details: 22Rv1, 96 h
Summary of the method: (§1)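 Monolayer cell proliferation assay across a panel of up to 36 human tumour lines covering 14 solid tumour types. Lines came either from patient tumours grown as subcutaneous xenografts in NMRI nu/nu mice or from culture collections (ATCC, NCI, DSMZ). Potency is given as IC50.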

[1] = Cytotoxicity against human LXFL 529L cells after 4 days by propidium iodide assay; assay type: functional, cell-based; details: 96 h; summary of the method: as §1
[2] = Cytotoxicity against human MAXF 401NL cells after 4 days by propidium iodide assay; assay type: functional, cell-based; details: 96 h; summary of the method: as §1
PANC-1 = assay: Cytotoxicity against human PANC1 cells after 4 days by propidium iodide assay; assay type: functional, cell-based; details: PANC-1, 96 h; summary of the method: as §1
DU-145 = assay: Cytotoxicity against human DU145 cells after 4 days by propidium iodide assay; assay type: functional, cell-based; details: DU-145, 96 h; summary of the method: as §1
[3] = Cytotoxicity against human 1218L cells after 4 days by propidium iodide assay; assay type: functional, cell-based; details: 96 h; summary of the method: as §1
[4] = Cytotoxicity against human PC3M cells after 4 days by propidium iodide assay; assay type: functional, cell-based; details: PC-3M, 96 h; summary of the method: as §1
SF-268 = assay: Cytotoxicity against human SF268 cells after 4 days by propidium iodide assay; assay type: functional, cell-based; details: SF-268, 96 h; summary of the method: as §1
[5] = Cytotoxicity against human 276L cells after 4 days by propidium iodide assay; assay type: functional, cell-based; details: 96 h; summary of the method: as §1
[6] = Cytotoxicity against human 1781L cells after 4 days by propidium iodide assay; assay type: functional, cell-based; details: 96 h; summary of the method: as §1
[7] = Cytotoxicity against human 899L cells after 4 days by propidium iodide assay; assay type: functional, cell-based; details: 96 h; summary of the method: as §1
[8] = Cytotoxicity against human BXF T24 cells after 4 days by propidium iodide assay; assay type: functional, cell-based; details: T-24, 96 h; summary of the method: as §1
[9] = Cytotoxicity against human RXF 944L cells after 4 days by propidium iodide assay; assay type: functional, cell-based; details: 96 h; summary of the method: as §1
HT-29 = assay: Cytotoxicity against human HT-29 cells after 4 days by propidium iodide assay; assay type: functional, cell-based; details: HT-29, 96 h; summary of the method: as §1
[10] = Cytotoxicity against human 498NL cells after 4 days by propidium iodide assay; assay type: functional, cell-based; details: 96 h; summary of the method: as §1
[11] = Cytotoxicity against human 289L cells after 4 days by propidium iodide assay; assay type: functional, cell-based; details: 96 h; summary of the method: as §1
[12] = Cytotoxicity against human GXF251L cells after 4 days by propidium iodide assay; assay type: functional, cell-based; details: GXF 251L, 96 h; summary of the method: as §1
NCI-H460 = assay: Cytotoxicity against human H460 cells after 4 days by propidium iodide assay; assay type: functional, cell-based; details: NCI-H460, 96 h; summary of the method: as §1
[13] = Cytotoxicity against human 1619L cells after 4 days by propidium iodide assay; assay type: functional, cell-based; details: 96 h; summary of the method: as §1
[14] = Cytotoxicity against human 1657L cells after 4 days by propidium iodide assay; assay type: functional, cell-based; details: 96 h; summary of the method: as §1
[15] = Cytotoxicity against human 629L cells after 4 days by propidium iodide assay; assay type: functional, cell-based; details: 96 h; summary of the method: as §1
LNCaP = assay: Cytotoxicity against human LNCAP cells after 4 days by propidium iodide assay; assay type: functional, cell-based; details: 96 h; summary of the method: as §1
[16] = Cytotoxicity against human 1752L cells after 4 days by propidium iodide assay; assay type: functional, cell-based; details: 96 h; summary of the method: as §1
MCF7 = assay: Cytotoxicity against human MCF7 cells after 4 days by propidium iodide assay; assay type: functional, cell-based; details: MCF7, 96 h; summary of the method: as §1
[17] = Cytotoxicity against human 526L cells after 4 days by propidium iodide assay; assay type: functional, cell-based; details: 96 h; summary of the method: as §1
HCT-116 = assay: Cytotoxicity against human HCT116 cells after 4 days by propidium iodide assay; assay type: functional, cell-based; details: HCT-116, 96 h; summary of the method: as §1
[18] = Cytotoxicity against human 1121L cells after 4 days by propidium iodide assay; assay type: functional, cell-based; details: 96 h; summary of the method: as §1
[19] = Cytotoxicity against human 394NL cells after 4 days by propidium iodide assay; assay type: functional, cell-based; details: 96 h; summary of the method: as §1
[20] = Cytotoxicity against human RXF 486L cells after 4 days by propidium iodide assay; assay type: functional, cell-based; details: 96 h; summary of the method: as §1
[21] = Cytotoxicity against human 520L cells after 4 days by propidium iodide assay; assay type: functional, cell-based; details: 96 h; summary of the method: as §1
[22] = Cytotoxicity against human MEXF 462NL cells after 4 days by propidium iodide assay; assay type: functional, cell-based; details: 96 h; summary of the method: as §1
[23] = Cytotoxicity against human 536L cells after 4 days by propidium iodide assay; assay type: functional, cell-based; details: 96 h; summary of the method: as §1
[24] = Cytotoxicity against human 514L cells after 4 days by propidium iodide assay; assay type: functional, cell-based; details: 96 h; summary of the method: as §1
[25] = Cytotoxicity against human UXF 1138L cells after 4 days by propidium iodide assay; assay type: functional, cell-based; details: 96 h; summary of the method: as §1
OVCAR-3 = assay: Cytotoxicity against human OVCAR-3 cells after 4 days by propidium iodide assay; assay type: functional, cell-based; details: OVCAR-3, 96 h; summary of the method: as §1
[26] = Cytotoxicity against human 393NL cells after 4 days by propidium iodide assay; assay type: functional, cell-based; details: 96 h; summary of the method: as §1
Candida albicans = assay: Antifungal activity against Candida albicans at […] by agar diffusion test; assay type: functional
Chlorella vulgaris = assay: Antialgal activity against Chlorella vulgaris at […] by agar diffusion test; assay type: functional
Rhizomucor miehei = assay: Antifungal activity against Mucor miehei at […] by agar diffusion test; assay type: functional
Escherichia coli = assay: Antibacterial activity against Escherichia coli at […] by agar diffusion test; assay type: functional
Staphylococcus aureus = assay: Antibacterial activity against Staphylococcus aureus at […] by agar diffusion test; assay type: functional
[27] = tested on: Streptomyces viridochromogenes; assay: Antibacterial activity against Streptomyces viridochromogenes at […] by agar diffusion test; assay type: functional
Chlorella sorokiniana = assay: Antialgal activity against Chlorella sorokiniana at […] by agar diffusion test; assay type: functional
Bacillus subtilis = assay: Antibacterial activity against Bacillus subtilis at […] by agar diffusion test; assay type: functional
Desmodesmus subspicatus = assay: Antialgal activity against Scenedesmus subspicatus at […] by agar diffusion test; assay type: functional
[28] = in the assay text read “MTT assay” for “propidium iodide assay”

CNC1=CC(=O)c2cc(C(=O)OC)ncc2C1=O
IC50 (CWR22R): 671 nM
IC50 [1]: 89 nM
IC50 [2]: 195 nM
IC50 (PANC-1): 549 nM
IC50 (DU-145): 992 nM
IC50 [3]: 134 nM
IC50 [4]: 215 nM
IC50 (SF-268): 8 nM
IC50 [5]: 8 nM
IC50 [6]: 114 nM
IC50 [7]: 134 nM
IC50 [8]: 8 nM
IC50 [9]: 20 nM
IC50 (HT-29): 146 nM
IC50 [10]: 130 nM
IC50 [11]: 130 nM
IC50 [12]: 167 nM
IC50 (NCI-H460): 134 nM
IC50 [13]: 45 nM
IC50 [14]: 61 nM
IC50 [15]: 16 nM
IC50 (LNCaP): 1430 nM
IC50 [16]: 130 nM
IC50 (MCF7): 12 nM
IC50 [17]: 110 nM
IC50 (HCT-116): 114 nM
IC50 [18]: 150 nM
IC50 [19]: 106 nM
IC50 [20]: 1650 nM
IC50 [21]: 12 nM
IC50 [22]: 179 nM
IC50 [23]: 146 nM
IC50 [24]: 12 nM
IC50 [25]: 12 nM
IC50 (OVCAR-3): 12 nM
IC50 [26]: 122 nM

CNC1=CC(=O)c2c(cnc(C)c2C)C1=O [MANSOURAMYCIN A]
IC50 (CWR22R): 21700 nM
diameter of the inhibition zone (DIZ) (Candida albicans): 0 mm
IC50 [1]: 12400 nM
IC50 [2]: 47800 nM
IC50 (PANC-1): 26800 nM
IC50 (DU-145): 1250 nM
IC50 [3]: 28200 nM
diameter of the inhibition zone (DIZ) (Chlorella vulgaris): 22 mm
diameter of the inhibition zone (DIZ) (Rhizomucor miehei): 0 mm
IC50 [4]: 32600 nM
IC50 (SF-268): 14400 nM
IC50 [5]: 2440 nM
IC50 [6]: 16400 nM
IC50 [7, 28]: 34900 nM
IC50 [8]: 12600 nM
diameter of the inhibition zone (DIZ) (Escherichia coli): 10 mm
IC50 [9]: 18100 nM
IC50 (HT-29): 4630 nM
IC50 [10]: 14400 nM
IC50 [11]: 19000 nM
IC50 [12]: 31900 nM
IC50 (NCI-H460): 7110 nM
IC50 [13, 28]: 13200 nM
IC50 [14, 28]: 26000 nM
IC50 [15]: 4100 nM
diameter of the inhibition zone (DIZ) (Staphylococcus aureus): 12 mm
IC50 (LNCaP): 21700 nM
diameter of the inhibition zone (DIZ) [27]: 0 mm
diameter of the inhibition zone (DIZ) (Chlorella sorokiniana): 17 mm
IC50 [16]: 46300 nM
diameter of the inhibition zone (DIZ) (Bacillus subtilis): 10 mm
IC50 (MCF7): 2340 nM
IC50 [17]: 19000 nM
IC50 (HCT-116): 9110 nM
IC50 [18]: 27100 nM
IC50 [19]: 15600 nM
diameter of the inhibition zone (DIZ) (Desmodesmus subspicatus): 25 mm
IC50 [20]: 59100 nM
IC50 [21, 28]: 5450 nM
IC50 [22]: 49900 nM
IC50 [23]: 710 nM
IC50 [24]: 2600 nM
IC50 [25, 28]: 18000 nM
IC50 (OVCAR-3; [28]): 32300 nM
IC50 [26]: 18600 nM

O=S(=O)(O)O.Oc1cccc2cccnc12 [QUINOSOL]
diameter of the inhibition zone (DIZ) (Candida albicans): 11 mm
diameter of the inhibition zone (DIZ) (Chlorella vulgaris): 25 mm
diameter of the inhibition zone (DIZ) (Rhizomucor miehei): 30 mm
diameter of the inhibition zone (DIZ) (Escherichia coli): 15 mm
diameter of the inhibition zone (DIZ) (Staphylococcus aureus): 20 mm
diameter of the inhibition zone (DIZ) [27]: 0 mm
diameter of the inhibition zone (DIZ) (Chlorella sorokiniana): 28 mm
diameter of the inhibition zone (DIZ) (Bacillus subtilis): 15 mm
diameter of the inhibition zone (DIZ) (Desmodesmus subspicatus): 27 mm
